Published values from different studies.
Compare with care: the assays were run in different laboratories.
Observed: metabolic stability
Species: human
Sample: liver microsomes

Structure (SMILES) | tested at | pH | microsomal CLint [µL/min/mg]
N#Cc1cccc(-c2nc(N3CCC(c4ccccn4)C3)c3ccccc3n2)c1 (centres unmarked) |  |  | 261
O=S(=O)(c1ccc(-c2ccc3ncccc3c2)cc1)N1CCOCC1 |  |  | 13.3
COc1ccc(-c2nc3ccccn3c2N(C)c2ccc(F)cc2)nc1 | 3 µM | pH 7.4 | 93
NC(=O)c1cccc(-c2nc(N3CCC(c4ccccn4)C3)c3ccccc3n2)c1 (centres unmarked) |  |  | 111
FC(F)(F)c1cccc(Nc2c(-c3ccccn3)nc3ccccn23)c1 | 3 µM | pH 7.4 | 59
O=S(=O)(c1ccc(-c2ccc3nccc(Nc4ccccc4)c3c2)cc1)N1CCOCC1 |  |  | 71.3
COc1cc2[nH]c(C)c(-c3ccc(N(C)C)nc3)c(=O)c2cc1Cl | 1 µM |  | 20
Fc1ccc(Nc2c(-c3ccccn3)nc3ccccn23)nc1 | 3 µM | pH 7.4 | 44
COc1cc2[nH]c(C)c(-c3ccccc3C)c(=O)c2cc1Cl | 1 µM |  | 25
Oc1cccc(-c2nc(N3CCC(c4ccccn4)C3)c3ccccc3n2)c1 (centres unmarked) |  |  | 165
COc1cc2[nH]c(C)c(-c3ccco3)c(=O)c2cc1Cl | 1 µM |  | 59
CN(c1ccc(F)cc1)c1c(-c2cccc(F)n2)nc2ccccn12 | 3 µM | pH 7.4 | 170
c1ccc(-c2nc(NCc3nccs3)c3ccccc3n2)nc1 |  |  | 36
COc1cc2[nH]c(C)c(-c3ccc(C(C)=O)cc3)c(=O)c2cc1Cl | 1 µM |  | 11
